The test has as its system Caski. Description: Growth of Caski. It counts as cell-based, human. The note with it: 72 h. An outline of the steps:
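Cell lines carrying integrated viral genomes were plated in 96-well plates in medium with test compound. Growth was read by ATP luminescence (CellTiter-Glo) for HEK293 and WI38 VA13, and by MTS reduction (A490 after 2 h at 37 °C) for Namalwa, W12 20861, SiHa, Caski and HeLa. K and Imax came from a fit to a modified Hill equation.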

Consider `O=C(N[C@@H]1CCCc2c1[nH]c1ccc(Cl)cc21)c1ccccn1` [GSK983, N-[(1R)-6-Chloro-2,3,4,9-tetrahydro-1H-carbazol-1-yl]-2-pyridinecarboxamide], for which the “Imax, Growth, MTS” value (Caski, HPV16 integrated) is reported as 33 ± 1.5%. The EC50 (Homo sapiens, Ca-Ski, read-out: K, Growth, MTS) is 32 ± 6 nM.

Values taken from article PMC7114156 (Antiviral Research, 2009).
